Reference: ChEMBL document CHEMBL2029208 (Bioorg Med Chem, 2012)
Converted amounts (≈) assume the structure as drawn. The source made the active and inactive calls. The calls are words filed in the database; no cut-off is given here.

What was measured:
[1] = test system: Mycobacterium tuberculosis; test: Antimycobacterial activity against Mycobacterium tuberculosis H37Ra at 10 uM; format: functional, organism-based
[2] = test system: Mycobacterium tuberculosis; test: microbe, parasite or virus in culture; format: functional; details: H37Ra
[3] = test system: Mycobacterium tuberculosis; test: Antimycobacterial activity against Mycobacterium tuberculosis H37Ra infected in gamma interferon-knockout mouse assessed as reduction in spleen CFU load at 150 mg/kg, po BID dosage beginning at 15 post infection for 9 days (reference value: 7.30 +/- 0.09 log10CFU); format: functional
[4] = test system: Mycobacterium tuberculosis; test: Antimycobacterial activity against Mycobacterium tuberculosis H37Ra infected in gamma interferon-knockout mouse assessed as reduction in lung CFU load at 150 mg/kg, po BID dosage beginning at 15 post infection for 9 days (reference value: 8.86 +/- 0.02 log10CFU); format: functional
[5] = mycobacterium tuberculosis h37ra, cytosol, 5 µM
[6] = test system: Mycobacterium tuberculosis; test: Inhibition of Mycobacterium tuberculosis epoxide hydrolase E expressed in Escherichia coli BL21AI cells using cyano(6-methoxy-2-napthalenyl)methyl[(2,3)-3-phenyloxiranyl] methyl ester carbonate as substrate at 10 nM preincubated for 10 mins before substrate addition measured after 30 mins by spectrofluorometric analysis
[7] = biological target: T1, Bifunctional epoxide hydrolase 2 (Homo sapiens, UniProt P34913);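 further: recombinant enzyme with CMNPC substrate, fluorescence readout of 6-methoxy-2-naphthaldehyde formed over a 10 min reaction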
T1 sequence (P34913 whole entry): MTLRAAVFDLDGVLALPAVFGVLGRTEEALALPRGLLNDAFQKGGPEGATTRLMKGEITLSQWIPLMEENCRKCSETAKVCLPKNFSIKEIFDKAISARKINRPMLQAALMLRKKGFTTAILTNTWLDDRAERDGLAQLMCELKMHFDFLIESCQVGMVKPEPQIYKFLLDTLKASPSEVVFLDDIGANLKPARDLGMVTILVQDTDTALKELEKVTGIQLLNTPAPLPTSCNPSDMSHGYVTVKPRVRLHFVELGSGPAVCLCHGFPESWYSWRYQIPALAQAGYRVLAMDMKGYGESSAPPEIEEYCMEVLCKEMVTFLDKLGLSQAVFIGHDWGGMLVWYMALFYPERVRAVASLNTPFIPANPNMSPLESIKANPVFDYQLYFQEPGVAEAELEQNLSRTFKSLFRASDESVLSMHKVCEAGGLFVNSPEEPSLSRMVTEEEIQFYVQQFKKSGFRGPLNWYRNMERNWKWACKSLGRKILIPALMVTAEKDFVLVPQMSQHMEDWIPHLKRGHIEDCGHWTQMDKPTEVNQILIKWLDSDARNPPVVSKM

[8] = test system: Mycobacterium tuberculosis; test: Antimycobacterial activity against Mycobacterium tuberculosis H37Ra infected in gamma interferon-knockout mouse assessed as reduction in lung CFU load at 25 mg/kg, po BID dosage beginning at 15 post infection for 9 days (reference value: 8.86 +/- 0.02 log10CFU); format: functional
[9] = test system: Mycobacterium tuberculosis; test: Antimycobacterial activity against Mycobacterium tuberculosis H37Ra infected in gamma interferon-knockout mouse assessed as reduction in spleen CFU load at 25 mg/kg, po BID dosage beginning at 15 post infection for 9 days (reference value: 7.30 +/- 0.09 log10CFU); format: functional
[10] = Drug uptake in mouse serum at 140 mg/kg, po administered in 30% Captisol measured after 2 hrs by LC-MS/MS analysis; format: ADME, organism-based; parameters: dose 140 mg/kg, route oral; details: read-out: Drug uptake
Outline: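 Non-genetically modified mice were dosed at 140 mg/kg in 30% Captisol by gavage. Blood was clotted for at least 1 h and spun at ~3000g for 15 min, and serum was frozen at −70°C. Serum was diluted 4:1 with methanol containing warfarin (final 5 μM) as internal standard and centrifuged. Samples were quantified by LC/MS against a 7-point calibration curve.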

SMILES | MIC [2] | IC50 [7] | other results
O=C(Nc1cccc(C(=O)O)c1)NC12CC3CC(CC(C3)C1)C2 | 7.8 µg/mL (≈ 24.8 µM) | – | Activity [1]: Active
COC(=O)c1ccc(NC(=O)NC2C3CC4CC(C3)CC2C4)cc1O (stereo not given) | 0.1 µg/mL (≈ 0.29 µM) | – | log10cfu [3]: 7.33; log10cfu [4]: 8.74
CCCCCO[C@H]1CC[C@H](NC(=O)NC23CC4CC(CC(C4)C2)C3)CC1 | 25 µg/mL (≈ 69 µM) | – | Drug uptake [5]: 128 ng; inhibition [6]: 93%
O=C(Nc1ccc(O)c(Cl)c1)NC12CC3CC(CC(C3)C1)C2 | 2 µg/mL (≈ 6.23 µM) | 5.1 nM | –
O=C(Nc1ccc(Oc2ccccc2)cc1)NC12CC3CC(CC(C3)C1)C2 | 0.1 µg/mL (≈ 0.276 µM) | 0.5 nM | –
O=C(Nc1cccc(C(=O)Nc2ccc(N3CCOCC3)cc2)c1)NC12CC3CC(CC(C3)C1)C2 | > 95 µg/mL | 74.2 nM | –
O=C(Nc1ccc(CC(=O)c2ccccc2)cc1)NC12CC3CC(CC(C3)C1)C2 | 2.43 µg/mL (≈ 6.25 µM) | 4.7 nM | –
O=C(Nc1ccc(OCCN2CCOCC2)cc1Cl)NC12CC3CC(CC(C3)C1)C2 | > 87 µg/mL | 2.4 nM | –
CCCCCCCCCCCC(=O)NC12CC3CC(CC(C3)C1)C2 | 4.17 µg/mL (≈ 12.5 µM) | 159 nM | –
O=C(NC12CC3CC(CC(C3)C1)C2)N[C@H]1CC[C@@H](OC2CCCCC2)CC1 | > 75 µg/mL | 1.6 nM | –
CC(C)c1ccc(NC(=O)NCC2CCCCC2)cc1 | 1.72 µg/mL (≈ 6.27 µM) | 1.1 nM | –
CCOC(=O)C(F)(F)Oc1ccc(NC(=O)NC23CC4CC(CC(C4)C2)C3)cc1 | 1.28 µg/mL (≈ 3.13 µM) | 0.8 nM | –
COC(=O)c1ccc(NC(=O)N[C@H]2CC[C@@H](Oc3cc(C(=O)OC)cc(C(=O)OC)c3)CC2)cc1 | 3.03 µg/mL (≈ 6.25 µM) | 3.8 nM | –
O=C(Nc1cccc(OC(F)(F)C(F)F)c1)NC12CC3CC(CC(C3)C1)C2 | 1.4 µg/mL (≈ 3.62 µM) | 1.5 nM | –
COC(=O)c1cccc(O[C@H]2CC[C@@H](NC(=O)NC34CC5CC(CC(C5)C3)C4)CC2)c1 | > 85 µg/mL | 2.5 nM | Activity [1]: inactive
O=C(NC1CCCC(C(=O)N2CCOCC2)C1)NC12CC3CC(CC(C3)C1)C2 (stereo not given) | > 81 µg/mL | 8.2 nM | –
CCCCCCc1ccc(NC(=O)NC2CCCCC2)cc1 | 1.89 µg/mL (≈ 6.25 µM) | 1.8 nM | –
O=C(Nc1ccc(OC(F)(F)F)cc1)Nc1ccc(OC(F)(F)F)cc1 | 4.75 µg/mL (≈ 12.5 µM) | 9.6 nM | –
O=C(NC12CC3CC(CC(C3)C1)C2)N[C@H]1CC[C@H](Oc2ccc(C(F)(F)F)cn2)CC1 | > 88 µg/mL | 4.8 nM | –
CCOCCOCCOCCCCCCNC(=O)NC12CC3CC(CC(C3)C1)C2 | 82 µg/mL (≈ 200 µM) | 1.2 nM | –
CC(C)(C)c1ccc(NC(=O)NC2CCCCC2)cc1 | 1.72 µg/mL (≈ 6.27 µM) | 3.9 nM | –

SMILES | MIC [2] | IC50 [7] | other results
O=C(Nc1ccc(C(=O)c2ccccc2)cc1)NC12CC3CC(CC(C3)C1)C2 | 1.8 µg/mL (≈ 4.81 µM) | 1.6 nM | –
O=C(Nc1ccc(C(F)(F)F)cc1)Nc1ccc(C(F)(F)F)cc1 | 2.18 µg/mL (≈ 6.26 µM) | 15 nM | –
Cc1cccc(NC(=O)NC23CC4CC(CC(C4)C2)C3)c1 | 1.1 µg/mL (≈ 3.87 µM) | 6.1 nM | –
O=C(Nc1ccc(OCCOCCOCC(F)(F)F)cc1)NC12CC3CC(CC(C3)C1)C2 | 11 µg/mL (≈ 24.1 µM) | 3.3 nM | –
CCOCCOCC(OC(=O)CCCNC(=O)NC12CC3CC(CC(C3)C1)C2)c1ccccc1 (stereo not given) | 95 µg/mL (≈ 201 µM) | 4.2 nM | –
O=C(NC12CC3CC(CC(C3)C1)C2)N[C@H]1CC[C@H](Oc2ccc(C(=O)O)cc2)CC1 | 21 µg/mL (≈ 50.9 µM) | – | Activity [1]: inactive
O=C(NCCCN1CCOCC1)NC12CC3CC(CC(C3)C1)C2 | > 64 µg/mL | 610 nM | –
CCOC(=O)c1ccc(O[C@H]2CC[C@@H](NC(=O)NC34CC5CC(CC(C5)C3)C4)CC2)cc1 | 8.3 µg/mL (≈ 18.8 µM) | 1.6 nM | –
O=C(Nc1ccc(I)cc1)NC12CC3CC(CC(C3)C1)C2 | 0.6 µg/mL (≈ 1.51 µM) | 0.5 nM | –
O=C(Nc1cccc(OC(F)F)c1)NC12CC3CC(CC(C3)C1)C2 | 0.8 µg/mL (≈ 2.38 µM) | 2.6 nM | –
O=C(NCC1CCCCC1)Nc1cccc(Cl)c1 | 1.67 µg/mL (≈ 6.26 µM) | 2.6 nM | –
O=C(Nc1ccc(OC(F)(F)F)cc1)NC1CCCCC1 | 0.94 µg/mL (≈ 3.11 µM) | 0.8 nM | –
CCOCCOCCOc1ccc(C(OC(=O)CCCNC(=O)NC23CC4CC(CC(C4)C2)C3)c2ccccc2)cc1 (stereo not given) | > 116 µg/mL | 5.1 nM | –
O=C(NCCCCCOCCOCCOCc1ccccc1)NC12CC3CC(CC(C3)C1)C2 | 46 µg/mL (≈ 100 µM) | 10.8 nM | –
CC(=O)c1cccc(NC(=O)NC23CC4CC(CC(C4)C2)C3)c1 | 3.9 µg/mL (≈ 12.5 µM) | 1.3 nM | –
O=C(NC12CC3CC(CC(C3)C1)C2)N[C@H]1CC[C@@H](Oc2ccc(C(F)(F)F)cn2)CC1 | 1.37 µg/mL (≈ 3.13 µM) | 1.8 nM | –
COc1cc(NC(=O)NC23CC4CC(CC(C4)C2)C3)cc(C(F)(F)F)c1 | 0.58 µg/mL (≈ 1.57 µM) | 1.7 nM | –
CCCC(C)OCCOCCOCCCCCNC(=O)NC12CC3CC(CC(C3)C1)C2 (stereo not given) | > 91 µg/mL | 6.2 nM | –
NNC(=O)c1ccncc1 [ISONIAZID] | 0.08 µg/mL (≈ 0.583 µM) | – | log10cfu [8]: 5.41; log10cfu [9]: 3.63
O=C(NCCCCCOCCN1CCOCC1)NC12CC3CC(CC(C3)C1)C2 | > 79 µg/mL | 2.3 nM | –
O=C(Nc1cccc([N+](=O)[O-])c1)N[C@H]1CC[C@H](OCc2c(F)cccc2F)CC1 | 10.1 µg/mL (≈ 25 µM) | 90 nM | –

SMILES | MIC [2] | IC50 [7] | other results
O=C(Nc1ccc(F)c(F)c1F)NC1C2CC3CC(C2)CC1C3 (stereo not given) | – | – | inhibition [6]: 68%
CC(C)OCCOCCOCCCCCNC(=O)NC12CC3CC(CC(C3)C1)C2 | 21 µg/mL (≈ 51.1 µM) | 4.1 nM | –
O=C(NC1CCCC(C(=O)NN2CCOCC2)C1)NC12CC3CC(CC(C3)C1)C2 (stereo not given) | > 84 µg/mL | 25.8 nM | –
O=C(Nc1ccc(N2CCOCC2)cc1)NC12CC3CC(CC(C3)C1)C2 | 18 µg/mL (≈ 50.6 µM) | 5.2 nM | –
O=C(Nc1ccc(OCCCN2CCOCC2)cc1)NC12CC3CC(CC(C3)C1)C2 | > 17 µg/mL | – | Drug uptake [5]: 103 ng; inhibition [6]: 19%
O=C(NC1CCCC(C(=O)N2CCC(N3CCOCC3)CC2)C1)NC12CC3CC(CC(C3)C1)C2 (stereo not given) | > 95 µg/mL | 6.1 nM | –
C=C(CCCNC(=O)NC12CC3CC(CC(C3)C1)C2)OCCOCCOCC | > 79 µg/mL | 67 nM | –
COC(=O)CCc1ccc(NC(=O)NC23CC4CC(CC(C4)C2)C3)cc1 | 2.2 µg/mL (≈ 6.17 µM) | 2 nM | –
O=C(Nc1cccc(C(F)(F)F)c1)NC12CC3CC(CC(C3)C1)C2 | 0.8 µg/mL (≈ 2.36 µM) | 2.4 nM | –
COC(=O)Cc1ccc(NC(=O)NC23CC4CC(CC(C4)C2)C3)cc1 | 2.1 µg/mL (≈ 6.13 µM) | 4.4 nM | –
C=CCO[C@H]1CC[C@@H](NC(=O)NC23CC4CC(CC(C4)C2)C3)CC1 | > 66 µg/mL | 1.3 nM | –
COC(=O)c1ccc(NC(=O)NC23CC4CC(CC(C4)C2)C3)cc1O | 1.1 µg/mL (≈ 3.19 µM) | – | concentration at 2 h [10]: 3000 nM; Activity [1]: inactive; log10cfu [3]: 7.31; log10cfu [4]: 8.77
O=C(Nc1cccc(C(=O)c2ccccc2)c1)NC12CC3CC(CC(C3)C1)C2 | 4.68 µg/mL (≈ 12.5 µM) | 2.7 nM | –
O=C(Nc1cccc(C(=O)NCCCN2CCOCC2)c1)NC12CC3CC(CC(C3)C1)C2 | > 33 µg/mL | 57.9 nM | –
COCCOCCCCCNC(=O)NC12CC3CC(CC(C3)C1)C2 | 68 µg/mL (≈ 201 µM) | 12.1 nM | –
O=C(Nc1ccc(OCCN2CCOCC2)c(Cl)c1)NC12CC3CC(CC(C3)C1)C2 | 27 µg/mL (≈ 62.2 µM) | 0.6 nM | –
CC(=O)c1ccc(NC(=O)NC23CC4CC(CC(C4)C2)C3)cc1 | 2 µg/mL (≈ 6.4 µM) | 6.3 nM | –
COC(=O)c1ccc(NC(=O)NC2CCCCCC2)cc1 | 3.63 µg/mL (≈ 12.5 µM) | 12.3 nM | Activity [1]: inactive
O=C(NC12CC3CC(CC(C3)C1)C2)N[C@H]1CC[C@H](OC(=O)c2ccccc2)CC1 | > 79 µg/mL | 1 nM | Activity [1]: inactive
O=C(Nc1ccc(Cl)c(Cl)c1)Nc1ccc(Cl)c(Cl)c1 | 2.19 µg/mL (≈ 6.26 µM) | 28.1 nM | –
COCC(=O)c1ccc(O[C@H]2CC[C@@H](NC(=O)NC34CC5CC(CC(C5)C3)C4)CC2)cc1 | 5.51 µg/mL (≈ 12.5 µM) | 3.8 nM | –
